Test results taken from ChEMBL document CHEMBL4689842, “EUbOPEN Chemogenomics Library wave 1” (2021).

What was measured:
Assay type in all cases: toxicity, cell-based
[1] = tested on: U2OS; assay: Multiplex assay against U2OS; conditions: human
Procedure, shortened: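 Four dyes were applied at seeding to live cells: Hoechst33342, BioTracker Green Microtubule Cytoskeleton Dye, MitoTracker Red and Annexin V Alexa Fluor 680. Imaging after compound addition used a CQ1 microscope at 37°C and 5% CO2. CellPathfinder machine-learning gating then sorted cells into Hoechst high-intensity objects or normal cells, normal cells into healthy, pyknosed or fragmented nuclei, and pyknosed cells into mitotic or apoptotic, with tubulin, mitochondrial-mass and membrane-permeability phenotypes given as per cents of healthy-nucleus cells.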

[2] = tested on: U2OS; assay: Incucyte cell viability with U2OS; conditions: human, 10 µM, compound concentration 10 uM; further: filed as whole numbers so only -1 and 0 and 1 occur
[3] = tested on: HEK-293T; assay: Incucyte cell viability with HEK293T; conditions: human, 10 µM, compound concentration 10 uM; further: filed as whole numbers so only -1 and 0 and 1 occur
[4] = tested on: Fibroblast; assay: Incucyte cell viability with human fibroblast; conditions: 10 µM, compound concentration 10 uM; further: filed as whole numbers so only -1 and 0 and 1 occur
[5] = 12 h, 1 µM, compound concentration 1 uM, replicate 1
[6] = 12 h, 1 µM, compound concentration 1 uM, replicate 2
[7] = 12 h, 10 µM, compound concentration 10 uM, replicate 1
[8] = 12 h, 10 µM, compound concentration 10 uM, replicate 2
[9] = 24 h, 1 µM, compound concentration 1 uM, replicate 1
[10] = 24 h, 1 µM, compound concentration 1 uM, replicate 2
[11] = 24 h, 10 µM, compound concentration 10 uM, replicate 1
[12] = 24 h, 10 µM, compound concentration 10 uM, replicate 2
[13] = 48 h, 1 µM, compound concentration 1 uM, replicate 1
[14] = 48 h, 1 µM, compound concentration 1 uM, replicate 2
[15] = 48 h, 10 µM, compound concentration 10 uM, replicate 1
[16] = 48 h, 10 µM, compound concentration 10 uM, replicate 2
[17] = 0 h, replicate number 1, timepoint 0 hours
[18] = 6 h, replicate number 1, timepoint 6 hours
[19] = 6 h, replicate number 2, timepoint 6 hours
[20] = 12 h, replicate number 1, timepoint 12 hours
[21] = 18 h, replicate number 1, timepoint 18 hours
[22] = 18 h, replicate number 2, timepoint 18 hours
[23] = 24 h, replicate number 1, timepoint 24 hours

## Cc1cc2c(cc1N1C(=O)c3cccc4c(CCCO)ccc(c34)C1=O)n(C)c(=O)n2C
[1]; [5]
  Population Apoptotic (%): 50%
  Population Fragmented Nuclei (%): 11%
  Population Healthy Nuclei (%): 82%
  Population Hoechst High Intensity Objects (%): 6%
  Population Membrane Permeable-Phenotype (%): 4%
  Population Mitochondria Different-Phenotype (%): 7%
  Population Mitotic Cells (%): 50%
  Population Normal (%): 93%
  Population Pyknosed Nuclei (%): 5%
  Population Tubulin-Different-Phenotype (%): 6%
  Total Cell Count: 179
[1]; [6]
  Population Apoptotic (%): 0%
  Population Fragmented Nuclei (%): 6%
  Population Healthy Nuclei (%): 90%
  Population Hoechst High Intensity Objects (%): 8%
  Population Membrane Permeable-Phenotype (%): 1%
  Population Mitochondria Different-Phenotype (%): 22%
  Population Mitotic Cells (%): 100%
  Population Normal (%): 91%
  Population Pyknosed Nuclei (%): 3%
  Population Tubulin-Different-Phenotype (%): 24%
  Total Cell Count: 104
[1]; [7]
  Population Apoptotic (%): 54%
  Population Fragmented Nuclei (%): 11%
  Population Healthy Nuclei (%): 72%
  Population Hoechst High Intensity Objects (%): 6%
  Population Membrane Permeable-Phenotype (%): 16%
  Population Mitochondria Different-Phenotype (%): 44%
  Population Mitotic Cells (%): 45%
  Population Normal (%): 93%
  Population Pyknosed Nuclei (%): 15%
  Population Tubulin-Different-Phenotype (%): 68%
  Total Cell Count: 166
[1]; [8]
  Population Apoptotic (%): 37%
  Population Fragmented Nuclei (%): 20%
  Population Healthy Nuclei (%): 63%
  Population Hoechst High Intensity Objects (%): 9%
  Population Membrane Permeable-Phenotype (%): 29%
  Population Mitochondria Different-Phenotype (%): 77%
  Population Mitotic Cells (%): 62%
  Population Normal (%): 90%
  Population Pyknosed Nuclei (%): 16%
  Population Tubulin-Different-Phenotype (%): 96%
  Total Cell Count: 54
[1]; [9]
  Population Apoptotic (%): 38%
  Population Fragmented Nuclei (%): 11%
  Population Healthy Nuclei (%): 80%
  Population Hoechst High Intensity Objects (%): 3%
  Population Membrane Permeable-Phenotype (%): 5%
  Population Mitochondria Different-Phenotype (%): 18%
  Population Mitotic Cells (%): 61%
  Population Normal (%): 96%
  Population Pyknosed Nuclei (%): 7%
  Population Tubulin-Different-Phenotype (%): 10%
  Total Cell Count: 176
[1]; [10]
  Population Apoptotic (%): 40%
  Population Fragmented Nuclei (%): 7%
  Population Healthy Nuclei (%): 87%
  Population Membrane Permeable-Phenotype (%): 0%
  Population Mitochondria Different-Phenotype (%): 27%
  Population Mitotic Cells (%): 60%
  Population Pyknosed Nuclei (%): 5%
  Population Tubulin-Different-Phenotype (%): 17%
  Total Cell Count: 96
[1]; [11]
  Population Apoptotic (%): 59%
  Population Fragmented Nuclei (%): 15%
  Population Healthy Nuclei (%): 70%
  Population Hoechst High Intensity Objects (%): 3%
  Population Membrane Permeable-Phenotype (%): 5%
  Population Mitochondria Different-Phenotype (%): 35%
  Population Mitotic Cells (%): 40%
  Population Normal (%): 96%
  Population Pyknosed Nuclei (%): 14%
  Population Tubulin-Different-Phenotype (%): 38%
  Total Cell Count: 159
[1]; [12]
  Population Apoptotic (%): 80%
  Population Fragmented Nuclei (%): 18%
  Population Healthy Nuclei (%): 62%
  Population Hoechst High Intensity Objects (%): 11%
  Population Membrane Permeable-Phenotype (%): 41%
  Population Mitochondria Different-Phenotype (%): 76%
  Population Mitotic Cells (%): 20%
  Population Normal (%): 88%
  Population Pyknosed Nuclei (%): 18%
  Population Tubulin-Different-Phenotype (%): 76%
  Total Cell Count: 61
[1]; [13]
  Population Apoptotic (%): 65%
  Population Fragmented Nuclei (%): 16%
  Population Healthy Nuclei (%): 72%
  Population Hoechst High Intensity Objects (%): 3%
  Population Membrane Permeable-Phenotype (%): 4%
  Population Mitochondria Different-Phenotype (%): 43%
  Population Mitotic Cells (%): 35%
  Population Normal (%): 96%
  Population Pyknosed Nuclei (%): 11%
  Population Tubulin-Different-Phenotype (%): 16%
  Total Cell Count: 187
[1]; [14]
  Population Apoptotic (%): 66%
  Population Fragmented Nuclei (%): 6%
  Population Healthy Nuclei (%): 90%
  Population Hoechst High Intensity Objects (%): 10%
  Population Membrane Permeable-Phenotype (%): 9%
  Population Mitochondria Different-Phenotype (%): 49%
  Population Mitotic Cells (%): 33%
  Population Normal (%): 89%
  Population Pyknosed Nuclei (%): 3%
  Population Tubulin-Different-Phenotype (%): 28%
  Total Cell Count: 103
[1]; [15]
  Population Apoptotic (%): 79%
  Population Fragmented Nuclei (%): 20%
  Population Healthy Nuclei (%): 53%
  Population Hoechst High Intensity Objects (%): 1%
  Population Membrane Permeable-Phenotype (%): 12%
  Population Mitochondria Different-Phenotype (%): 32%
  Population Mitotic Cells (%): 20%
  Population Normal (%): 98%
  Population Pyknosed Nuclei (%): 25%
  Population Tubulin-Different-Phenotype (%): 14%
  Total Cell Count: 154
[1]; [16]
  Population Apoptotic (%): 88%
  Population Fragmented Nuclei (%): 22%
  Population Healthy Nuclei (%): 45%
  Population Hoechst High Intensity Objects (%): 8%
  Population Membrane Permeable-Phenotype (%): 46%
  Population Mitochondria Different-Phenotype (%): 57%
  Population Mitotic Cells (%): 11%
  Population Normal (%): 91%
  Population Pyknosed Nuclei (%): 31%
  Population Tubulin-Different-Phenotype (%): 30%
  Total Cell Count: 62
[2]; [17]
  Growth Rate: 0
[2]; [18]
  Growth Rate: 0
[2]; [19]
  Growth Rate: 1
[2]; [20]
  Growth Rate: 0
[2]; [21]
  Growth Rate: 0
[2]; [22]
  Growth Rate: 1
[2]; [23]
  Growth Rate: 0
[3]; [17]
  Growth Rate: 1
[3]; [23]
  Growth Rate: 1
[4]; 0 h, replicate number 2, timepoint 0 hours
  Growth Rate: 0
[4]; [18]
  Growth Rate: 0
[4]; [19]
  Growth Rate: 1
[4]; [20]
  Growth Rate: 0
[4]; 12 h, replicate number 2, timepoint 12 hours
  Growth Rate: 1
[4]; [21]
  Growth Rate: 0
[4]; [22]
  Growth Rate: 1
[4]; [23]
  Growth Rate: 0
[4]; 24 h, replicate number 2, timepoint 24 hours
  Growth Rate: 1
